Source: ChEMBL document CHEMBL1157543, “Synthesis and biological evaluation of polysulfated oligosaccharide glycosides as inhibitors of angiogenesis and tumor growth” (J Med Chem, 2010)
Activity calls are given as the source filed them. The calls are words filed in the database; no cut-off is given here.

Legend:
Heparanase = biological target: T1, Heparanase (Homo sapiens, UniProt Q9Y251); assay: Inhibition of human recombinant heparanase
T1 sequence (Q9Y251 whole entry): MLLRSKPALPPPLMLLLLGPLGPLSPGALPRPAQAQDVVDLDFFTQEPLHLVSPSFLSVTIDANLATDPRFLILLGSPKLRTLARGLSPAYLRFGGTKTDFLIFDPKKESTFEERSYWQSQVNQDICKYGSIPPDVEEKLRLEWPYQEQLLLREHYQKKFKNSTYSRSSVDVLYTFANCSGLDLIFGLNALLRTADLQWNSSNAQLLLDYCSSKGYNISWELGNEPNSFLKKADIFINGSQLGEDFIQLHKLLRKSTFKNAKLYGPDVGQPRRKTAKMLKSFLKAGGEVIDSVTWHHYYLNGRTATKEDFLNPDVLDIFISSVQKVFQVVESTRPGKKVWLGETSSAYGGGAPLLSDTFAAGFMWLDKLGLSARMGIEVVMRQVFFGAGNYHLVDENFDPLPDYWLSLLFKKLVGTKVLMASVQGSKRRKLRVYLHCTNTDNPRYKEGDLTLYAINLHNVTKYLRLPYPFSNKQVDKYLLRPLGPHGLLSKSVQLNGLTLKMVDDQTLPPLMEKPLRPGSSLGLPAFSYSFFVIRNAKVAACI
In short: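 Recombinant human heparanase assayed by ultrafiltration with 3H-labelled heparan sulfate as substrate (Km = 1.64 μM). Ki values with standard error were derived from inhibition response curves.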

[1] = biological target: Fibroblast growth factor 1 (Homo sapiens, UniProt P05230); assay: Binding affinity to FGF1 by surface plasmon-based solution affinity assay
Fibroblast growth factor 1, sequence (P05230 whole entry): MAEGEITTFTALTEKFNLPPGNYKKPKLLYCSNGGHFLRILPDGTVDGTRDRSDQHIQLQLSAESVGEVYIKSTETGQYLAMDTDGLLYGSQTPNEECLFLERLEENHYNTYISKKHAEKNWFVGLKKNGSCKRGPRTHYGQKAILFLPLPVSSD
In short: (§1)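 Surface plasmon resonance solution affinity assay on heparin-coated CM4 chips. Buffer: HBS-EP (10 mM HEPES pH 7.4, 150 mM NaCl, 3.0 mM EDTA, 0.005% polysorbate 20). Kd is the mean of at least duplicate measurements ± SD.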

[2] = biological target: Fibroblast growth factor 2 (Homo sapiens, UniProt P09038); assay: Binding affinity to FGF2 by surface plasmon-based solution affinity assay
Fibroblast growth factor 2, sequence (P09038 143-288 limits assumed): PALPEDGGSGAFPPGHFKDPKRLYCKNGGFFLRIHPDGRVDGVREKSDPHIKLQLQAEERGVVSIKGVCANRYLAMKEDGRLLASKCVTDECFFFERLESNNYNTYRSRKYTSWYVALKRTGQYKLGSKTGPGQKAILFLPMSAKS
In short: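 Surface plasmon resonance solution affinity assay on heparin-coated CM4 chips. FGF-2 binding run in HBS-EP containing 300 mM NaCl. Kd is the mean of at least duplicate measurements ± SD.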

[3] = biological target: T2, Vascular endothelial growth factor A, long form (Homo sapiens, UniProt P15692); assay: Binding affinity to VEGF by surface plasmon-based solution affinity assay; in short: as §1
T2 sequence (P15692 whole entry): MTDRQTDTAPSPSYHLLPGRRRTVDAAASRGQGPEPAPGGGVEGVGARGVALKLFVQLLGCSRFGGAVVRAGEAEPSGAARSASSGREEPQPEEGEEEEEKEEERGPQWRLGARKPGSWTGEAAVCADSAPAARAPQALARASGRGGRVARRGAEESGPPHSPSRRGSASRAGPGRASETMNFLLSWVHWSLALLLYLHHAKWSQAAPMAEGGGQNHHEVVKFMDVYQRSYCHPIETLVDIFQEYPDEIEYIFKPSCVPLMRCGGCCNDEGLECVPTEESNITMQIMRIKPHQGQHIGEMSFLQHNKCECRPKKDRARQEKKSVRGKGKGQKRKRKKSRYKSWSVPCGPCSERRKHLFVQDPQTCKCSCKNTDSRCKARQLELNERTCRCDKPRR

Plasma [4] = assay: Anticoagulant activity in human plasma assessed as activated partial thromboplastin time; type: functional
In short: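 Pooled normal human plasma spiked with compound in PBS at 0.1 mg/mL (methods give a 0–100 μg/mL range); APTT elevation measured. Normal range 26–36 s. Values are means of two determinations.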

Plasma [5] = assay: Anticoagulant activity in human plasma by heptest; type: functional
In short: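 Heptest clot assay. Plasma (centrifuged 1800g, 10 min, used within 30 min) incubated with compound 2 min at 37 °C. Factor Xa added, 2 min at 37 °C, then clotting started with Recalmix; read on a ball coagulometer. Normal range 13–20 s; means of two determinations.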

HUVEC [6] = assay: Cytotoxicity against HUVEC; type: cell-based; conditions: human
Aorta = assay: Inhibition of angiogenesis in Sprague-Dawley rat aortic endothelium at 10 uM; type: functional, tissue-based
In short: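 Sprague-Dawley rats (2–4 months old): bisected 1 mm thoracic aortic rings embedded in Matrigel in EBM-2 with 2% FCS, no heparin. Compound added in triplicate, medium replenished every 48 h. Microvessel sprouting scored semiquantitatively by two assessors up to day 8. One-way ANOVA with Dunnett's test.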

[7] = Toxicity in rat aortic endothelium assessed as microvessel sprouts at 10 and 50 uM after 6 or 7 days; type: tissue-based, Sprague-Dawley, Aorta; conditions: ex_vivo, 168 h
In short: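 Aortic ring viability check: on day 6 or 7, compound or medium was withdrawn and complete medium with VEGF (typically 10 ng/mL) was added for up to 7 more days. New microvessel sprouting was taken as a sign of viable tissue.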

HUVEC [8] = assay: Inhibition of FGF1-induced HUVEC cell proliferation; type: functional, cell-based; conditions: Homo sapiens
In short: (§2)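 HUVECs seeded at 1–3 × 10^3 per well in EGM with 2% FBS and gentamicin. Proliferation driven by VEGF, FGF-1 or FGF-2; compound added typically at seven concentrations (1–50 μM) in triplicate. After 70 h, MTS reagent added for 2 h and A490 read. IC50 obtained from blank-subtracted curves.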

HUVEC [9] = assay: Inhibition of FGF2-induced HUVEC cell proliferation; type: functional, cell-based; conditions: Homo sapiens; in short: as §2
HUVEC [10] = assay: Inhibition of VEGF-induced HUVEC cell proliferation; type: functional, cell-based; conditions: Homo sapiens; in short: as §2
HUVEC [11] = assay: Antiangiogenic activity against HUVEC assessed as inhibition of endothelial cell tube formation on ECM-derived protein matrix at 100 uM by phase contrast microscopy; type: functional, cell-based; conditions: Homo sapiens
In short: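 HUVECs at passage 4–5 (70–80% confluent) suspended in EGM2 with all supplements except heparin at 4×10^5 cells/mL, mixed 1:1 with compound (final 10, 50, 100 μM), plated in triplicate on growth factor-reduced Matrigel. Incubated 18 h; tubes scored by phase-contrast microscopy. Untreated cells as control; one-way ANOVA with Dunnett's test.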

Molecule	Ki (Heparanase)	Kd [1]	Kd [2]	Kd [3]	Time (Plasma [4])	Activity (Plasma [5])	LC50 (HUVEC [6])	Activity (Aorta)	Activity [7]	Activity (HUVEC [8])	Activity (HUVEC [9])	Activity (HUVEC [10])	TIME (Plasma [4])	inhibition (HUVEC [11])
O=S(=O)([O-])OC[C@H]1O[C@H](OCc2ccccc2)[C@@H](O[C@H]2O[C@H](COS(=O)(=O)[O-])[C@@H](OS(=O)(=O)[O-])[C@H](O[C@H]3O[C@H](COS(=O)(=O)[O-])[C@@H](OS(=O)(=O)[O-])[C@H](O[C@H]4O[C@H](COS(=O)(=O)[O-])[C@@H](OS(=O)(=O)[O-])[C@H](OS(=O)(=O)[O-])[C@@H]4OS(=O)(=O)[O-])[C@@H]3OS(=O)(=O)[O-])[C@@H]2OS(=O)(=O)[O-])[C@@H](OS(=O)(=O)[O-])[C@@H]1OS(=O)(=O)[O-].[Na+].[Na+].[Na+].[Na+].[Na+].[Na+].[Na+].[Na+].[Na+].[Na+].[Na+].[Na+].[Na+]	280 nM	0.24 nM	129 nM	21 nM	417.9 s	281.1 s	> 100000 nM	Active	Toxic	Active	Active	Active	–	–
O=S(=O)([O-])OC[C@H]1O[C@H](OCCCCCCCCn2cc(-c3ccccc3)nn2)[C@@H](O[C@H]2O[C@H](COS(=O)(=O)[O-])[C@@H](OS(=O)(=O)[O-])[C@H](O[C@H]3O[C@H](COS(=O)(=O)[O-])[C@@H](OS(=O)(=O)[O-])[C@H](O[C@H]4O[C@H](COS(=O)(=O)[O-])[C@@H](OS(=O)(=O)[O-])[C@H](OS(=O)(=O)[O-])[C@@H]4OS(=O)(=O)[O-])[C@@H]3OS(=O)(=O)[O-])[C@@H]2OS(=O)(=O)[O-])[C@@H](OS(=O)(=O)[O-])[C@@H]1OS(=O)(=O)[O-].[Na+].[Na+].[Na+].[Na+].[Na+].[Na+].[Na+].[Na+].[Na+].[Na+].[Na+].[Na+].[Na+]	310 nM	0.28 nM	140 nM	10.4 nM	53 s	24.4 s	> 100000 nM	–	Toxic	–	–	–	–	–
O=S(=O)([O-])OC[C@H]1O[C@H](OCc2ccccc2)[C@@H](O[C@H]2O[C@H](COS(=O)(=O)[O-])[C@@H](OS(=O)(=O)[O-])[C@H](O[C@H]3O[C@H](COS(=O)(=O)[O-])[C@@H](OS(=O)(=O)[O-])[C@H](O[C@H]4O[C@H](COS(=O)(=O)[O-])[C@@H](OS(=O)(=O)[O-])[C@H](O[C@H]5O[C@H](COS(=O)(=O)[O-])[C@@H](OS(=O)(=O)[O-])[C@H](OS(=O)(=O)[O-])[C@@H]5OS(=O)(=O)[O-])[C@@H]4OS(=O)(=O)[O-])[C@@H]3OS(=O)(=O)[O-])[C@@H]2OS(=O)(=O)[O-])[C@@H](OS(=O)(=O)[O-])[C@@H]1OS(=O)(=O)[O-].[Na+].[Na+].[Na+].[Na+].[Na+].[Na+].[Na+].[Na+].[Na+].[Na+].[Na+].[Na+].[Na+].[Na+].[Na+].[Na+]	370 nM	0.16 nM	95 nM	1.8 nM	>500 s	>500 s	> 100000 nM	Active	Toxic	–	–	–	–	–
CCCCc1ccc(CO[C@H]2O[C@H](COS(=O)(=O)[O-])[C@@H](OS(=O)(=O)[O-])[C@H](OS(=O)(=O)[O-])[C@@H]2O[C@H]2O[C@H](COS(=O)(=O)[O-])[C@@H](OS(=O)(=O)[O-])[C@H](O[C@H]3O[C@H](COS(=O)(=O)[O-])[C@@H](OS(=O)(=O)[O-])[C@H](O[C@H]4O[C@H](COS(=O)(=O)[O-])[C@@H](OS(=O)(=O)[O-])[C@H](OS(=O)(=O)[O-])[C@@H]4OS(=O)(=O)[O-])[C@@H]3OS(=O)(=O)[O-])[C@@H]2OS(=O)(=O)[O-])cc1.[Na+].[Na+].[Na+].[Na+].[Na+].[Na+].[Na+].[Na+].[Na+].[Na+].[Na+].[Na+].[Na+]	310 nM	0.21 nM	160 nM	12 nM	73.1 s	49.8 s	> 100000 nM	–	–	–	–	–	–	–
O=S(=O)([O-])OC[C@H]1O[C@H](OCCCCCCCCn2cc(-c3cccc4ccccc34)nn2)[C@@H](O[C@H]2O[C@H](COS(=O)(=O)[O-])[C@@H](OS(=O)(=O)[O-])[C@H](O[C@H]3O[C@H](COS(=O)(=O)[O-])[C@@H](OS(=O)(=O)[O-])[C@H](O[C@H]4O[C@H](COS(=O)(=O)[O-])[C@@H](OS(=O)(=O)[O-])[C@H](OS(=O)(=O)[O-])[C@@H]4OS(=O)(=O)[O-])[C@@H]3OS(=O)(=O)[O-])[C@@H]2OS(=O)(=O)[O-])[C@@H](OS(=O)(=O)[O-])[C@@H]1OS(=O)(=O)[O-].[Na+].[Na+].[Na+].[Na+].[Na+].[Na+].[Na+].[Na+].[Na+].[Na+].[Na+].[Na+].[Na+]	270 nM	0.19 nM	110 nM	7.1 nM	59.5 s	28.8 s	> 100000 nM	–	–	–	–	–	–	–
CCCCCCCCCCCCO[C@H]1O[C@H](COS(=O)(=O)[O-])[C@@H](OS(=O)(=O)[O-])[C@H](OS(=O)(=O)[O-])[C@@H]1O[C@H]1O[C@H](COS(=O)(=O)[O-])[C@@H](OS(=O)(=O)[O-])[C@H](O[C@H]2O[C@H](COS(=O)(=O)[O-])[C@@H](OS(=O)(=O)[O-])[C@H](O[C@H]3O[C@H](COS(=O)(=O)[O-])[C@@H](OS(=O)(=O)[O-])[C@H](O[C@H]4O[C@H](COS(=O)(=O)[O-])[C@@H](OS(=O)(=O)[O-])[C@H](OS(=O)(=O)[O-])[C@@H]4OS(=O)(=O)[O-])[C@@H]3OS(=O)(=O)[O-])[C@@H]2OS(=O)(=O)[O-])[C@@H]1OS(=O)(=O)[O-].[Na+].[Na+].[Na+].[Na+].[Na+].[Na+].[Na+].[Na+].[Na+].[Na+].[Na+].[Na+].[Na+].[Na+].[Na+].[Na+]	280 nM	6 nM	480 nM	12 nM	125.9 s	64.2 s	> 100000 nM	–	–	–	–	–	–	–
MUPARFOSTAT SODIUM [listing 1 of 2 here]	–	–	–	–	–	> 500 s	–	–	–	–	–	–	> 0.139 h	58%
MUPARFOSTAT SODIUM [listing 2 of 2 here]	–	–	–	–	–	–	> 100000 nM	–	Toxic	–	–	–	–	–
